According to ChEMBL document CHEMBL5252534, “Discovery of a Noncovalent, Mutant-Selective Epidermal Growth Factor Receptor Inhibitor” (J Med Chem, 2016):
Converted amounts (≈) assume the structure as drawn.

Assays:
[1] = target: T1, Epidermal growth factor receptor (Homo sapiens, UniProt P00533, 746-750DEL/T790M); assay: Inhibition of human EGFR T790M/del (746 to 750 residues) mutant assessed as apparent inhibition constant using Fl-EEPLYWSFPAKKK-CONH2 peptide as substrate preincubated for 30 mins followed by addition of substrate and measured after 30 mins by Morrison plot analysis; details: read-out: Ki(app)
Outline: (§1)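 Biochemical kinase Ki determination; reported values are geometric means of at least two independent experiments.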

[2] = target: T2, Epidermal growth factor receptor (Homo sapiens, UniProt P00533, 746-750DEL); assay: Inhibition of human EGFR del (746 to 750) mutant assessed as apparent inhibition constant using Fl-EEPLYWSFPAKKK-CONH2 as substrate preincubated for 30 mins followed by addition of substrate and measured after 30 mins by Morrison plot analysis; details: read-out: Ki(app); outline: as §1
[3] = target: T3, Epidermal growth factor receptor (Homo sapiens, UniProt P00533); assay: Inhibition of wild type human EGFR assessed as apparent inhibition constant using Fl-EEPLYWSFPAKKK-CONH2 as substrate preincubated for 30 mins followed by addition of substrate and measured after 30 mins by Morrison plot analysis; details: read-out: Ki(app)
[4] = Aqueous kinetic solubility of compound in PBS buffer at pH 7.4 at 100 uM incubated for 24 hrs by LC/CLND analysis; format: physicochemical; details: read-out: Kinetic_solubility
Outline: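 Kinetic aqueous solubility measured at pH 7.4.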

[5] = Apparent permeability across apical to basolateral side in dog MDCK cells; format: ADME, cell-based, Canis lupus familiaris
[6] = target: Epidermal growth factor receptor (Homo sapiens, UniProt P00533, L858R); assay: Inhibition of human EGFR L858R mutant assessed as apparent inhibition constant using Fl-EEPLYWSFPAKKK-CONH2 peptide as substrate preincubated for 30 mins followed by addition of substrate and measured after 30 mins by Morrison plot analysis; details: read-out: Ki(app); outline: as §1
[7] = target: T4, Epidermal growth factor receptor (Homo sapiens, UniProt P00533, L858R/T790M); assay: Inhibition of human EGFR T790M/L858R double mutant assessed as apparent inhibition constant using Fl-EEPLYWSFPAKKK-CONH2 as peptide substrate preincubated for 30 mins followed by addition of substrate and measured after 30 mins by Morrison plot analysis; details: read-out: Ki(app)
[8] = target: T2, Epidermal growth factor receptor; format: cell-based, PC-9
[9] = Clearance in human liver microsomes; format: ADME, Microsome
Outline: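 Incubation with human liver microsomes; intrinsic clearance scaled to predicted hepatic clearance as Clhep = (Q × Clint)/(Q + Clint), where Q is liver blood flow.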

[10] = target: T4, Epidermal growth factor receptor; format: cell-based, NCI-H1975
[11] = target: T3, Epidermal growth factor receptor; assay: Inhibition of EGFR autophosphorylation in human NCI-H292 cells harboring harboring wild type EGFR preincubated for 60 mins followed by EGF stimulation and measured after 8 mins by SULFO-TAG based electrochemiluminescent assay; format: cell-based
Target sequence in this assay (P00533 25-1210 limits assumed, stated change not applied): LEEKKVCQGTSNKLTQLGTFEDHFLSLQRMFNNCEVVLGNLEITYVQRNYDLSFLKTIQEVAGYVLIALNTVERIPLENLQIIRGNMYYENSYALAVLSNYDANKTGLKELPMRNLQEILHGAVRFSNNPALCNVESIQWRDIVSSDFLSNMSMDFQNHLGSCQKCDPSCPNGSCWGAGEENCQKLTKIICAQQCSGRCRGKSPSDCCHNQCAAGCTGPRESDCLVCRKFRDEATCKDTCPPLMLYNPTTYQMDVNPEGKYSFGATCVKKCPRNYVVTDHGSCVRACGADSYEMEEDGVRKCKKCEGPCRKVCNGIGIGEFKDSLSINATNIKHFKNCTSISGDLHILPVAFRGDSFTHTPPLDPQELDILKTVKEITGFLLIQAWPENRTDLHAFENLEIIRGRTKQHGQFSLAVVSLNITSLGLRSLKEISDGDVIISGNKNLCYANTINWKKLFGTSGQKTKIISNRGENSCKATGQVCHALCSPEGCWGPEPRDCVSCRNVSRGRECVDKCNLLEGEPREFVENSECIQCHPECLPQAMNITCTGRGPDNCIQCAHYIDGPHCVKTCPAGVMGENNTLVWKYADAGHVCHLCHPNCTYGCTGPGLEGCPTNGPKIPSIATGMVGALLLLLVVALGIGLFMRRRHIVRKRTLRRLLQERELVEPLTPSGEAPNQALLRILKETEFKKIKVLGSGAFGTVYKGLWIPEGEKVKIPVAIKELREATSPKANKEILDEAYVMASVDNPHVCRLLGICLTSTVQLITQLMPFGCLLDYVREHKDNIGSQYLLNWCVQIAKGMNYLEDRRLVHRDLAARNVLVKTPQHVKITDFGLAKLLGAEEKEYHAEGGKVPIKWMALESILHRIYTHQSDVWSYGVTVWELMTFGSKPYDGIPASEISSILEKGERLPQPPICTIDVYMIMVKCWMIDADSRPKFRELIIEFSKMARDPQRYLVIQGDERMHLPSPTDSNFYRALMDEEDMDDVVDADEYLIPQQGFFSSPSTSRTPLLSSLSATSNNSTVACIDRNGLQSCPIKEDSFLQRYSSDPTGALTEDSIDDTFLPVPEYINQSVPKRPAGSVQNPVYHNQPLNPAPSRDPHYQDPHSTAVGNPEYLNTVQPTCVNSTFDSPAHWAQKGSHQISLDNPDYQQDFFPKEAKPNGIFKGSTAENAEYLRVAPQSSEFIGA

[12] = target: T1, Epidermal growth factor receptor; format: cell-based, PC-9/ER1
[13] = Clearance in human hepatocyte; format: ADME, cell-based; details: hepatocytes
Outline: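 Cryopreserved human hepatocytes used; intrinsic clearance converted to predicted hepatic clearance as (Q × Clint)/(Q + Clint) using liver blood flow Q.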

T4 sequence (P00533 25-1210 T790M/L858R limits assumed): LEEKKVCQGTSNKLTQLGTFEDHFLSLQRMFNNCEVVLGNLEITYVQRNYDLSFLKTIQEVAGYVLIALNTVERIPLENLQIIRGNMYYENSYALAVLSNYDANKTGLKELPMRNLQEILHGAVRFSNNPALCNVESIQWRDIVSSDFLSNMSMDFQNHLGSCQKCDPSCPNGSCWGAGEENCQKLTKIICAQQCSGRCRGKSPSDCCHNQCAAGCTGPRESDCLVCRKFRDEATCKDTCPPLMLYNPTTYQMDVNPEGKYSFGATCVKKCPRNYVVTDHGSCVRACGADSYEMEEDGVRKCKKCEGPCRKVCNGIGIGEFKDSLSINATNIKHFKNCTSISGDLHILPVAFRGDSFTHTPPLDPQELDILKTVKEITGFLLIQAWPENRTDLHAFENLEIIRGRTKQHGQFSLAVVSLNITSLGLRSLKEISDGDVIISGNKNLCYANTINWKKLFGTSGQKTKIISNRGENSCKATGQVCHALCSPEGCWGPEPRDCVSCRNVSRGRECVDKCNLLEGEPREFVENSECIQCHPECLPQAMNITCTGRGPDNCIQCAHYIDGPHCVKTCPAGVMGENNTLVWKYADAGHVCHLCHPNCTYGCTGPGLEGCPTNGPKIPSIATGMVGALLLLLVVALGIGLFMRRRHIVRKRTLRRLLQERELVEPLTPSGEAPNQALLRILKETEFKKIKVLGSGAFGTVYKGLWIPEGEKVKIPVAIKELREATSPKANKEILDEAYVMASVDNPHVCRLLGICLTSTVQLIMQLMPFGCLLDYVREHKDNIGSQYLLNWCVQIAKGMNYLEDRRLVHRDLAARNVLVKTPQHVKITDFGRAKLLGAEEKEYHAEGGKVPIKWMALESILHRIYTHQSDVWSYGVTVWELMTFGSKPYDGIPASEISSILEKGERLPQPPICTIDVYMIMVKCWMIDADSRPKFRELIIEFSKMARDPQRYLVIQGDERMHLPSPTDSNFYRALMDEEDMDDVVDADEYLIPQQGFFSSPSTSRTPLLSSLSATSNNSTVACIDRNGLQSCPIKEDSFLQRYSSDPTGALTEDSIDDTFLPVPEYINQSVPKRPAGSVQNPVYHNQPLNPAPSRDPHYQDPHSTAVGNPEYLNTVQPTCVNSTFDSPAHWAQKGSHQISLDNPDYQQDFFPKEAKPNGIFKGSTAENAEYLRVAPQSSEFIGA
Epidermal growth factor receptor (Homo sapiens, UniProt P00533, L858R), sequence (P00533 25-1210 L858R limits assumed): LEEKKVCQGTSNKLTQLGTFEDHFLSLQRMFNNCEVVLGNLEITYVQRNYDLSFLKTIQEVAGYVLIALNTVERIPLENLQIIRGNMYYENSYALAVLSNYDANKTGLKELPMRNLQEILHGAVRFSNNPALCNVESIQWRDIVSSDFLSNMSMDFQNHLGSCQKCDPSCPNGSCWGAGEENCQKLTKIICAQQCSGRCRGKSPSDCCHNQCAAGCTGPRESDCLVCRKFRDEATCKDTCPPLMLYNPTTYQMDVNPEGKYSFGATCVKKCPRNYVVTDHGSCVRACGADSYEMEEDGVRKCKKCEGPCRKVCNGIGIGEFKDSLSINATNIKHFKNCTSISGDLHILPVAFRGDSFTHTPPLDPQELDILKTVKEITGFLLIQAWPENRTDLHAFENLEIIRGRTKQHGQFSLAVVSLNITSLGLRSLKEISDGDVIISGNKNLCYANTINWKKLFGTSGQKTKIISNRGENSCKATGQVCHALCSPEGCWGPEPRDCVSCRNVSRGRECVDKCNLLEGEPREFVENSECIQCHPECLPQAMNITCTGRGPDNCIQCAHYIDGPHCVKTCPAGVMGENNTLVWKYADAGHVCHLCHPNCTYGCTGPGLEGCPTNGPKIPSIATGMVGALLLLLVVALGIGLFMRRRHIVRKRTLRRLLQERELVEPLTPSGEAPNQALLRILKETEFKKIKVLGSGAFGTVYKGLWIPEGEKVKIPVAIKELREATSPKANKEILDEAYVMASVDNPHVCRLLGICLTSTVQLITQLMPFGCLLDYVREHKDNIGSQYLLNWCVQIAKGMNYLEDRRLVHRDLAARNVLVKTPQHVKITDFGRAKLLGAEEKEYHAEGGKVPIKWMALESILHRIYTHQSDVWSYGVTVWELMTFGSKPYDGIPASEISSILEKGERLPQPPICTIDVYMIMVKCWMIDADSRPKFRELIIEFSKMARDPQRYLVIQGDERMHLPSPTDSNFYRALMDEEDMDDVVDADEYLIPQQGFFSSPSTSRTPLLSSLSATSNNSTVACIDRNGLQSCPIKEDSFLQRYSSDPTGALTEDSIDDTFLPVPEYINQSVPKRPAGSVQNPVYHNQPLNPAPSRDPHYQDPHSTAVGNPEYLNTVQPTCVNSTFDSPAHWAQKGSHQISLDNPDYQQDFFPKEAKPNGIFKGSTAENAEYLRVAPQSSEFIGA
T2 sequence (P00533 whole entry, looked up, stated change not applied): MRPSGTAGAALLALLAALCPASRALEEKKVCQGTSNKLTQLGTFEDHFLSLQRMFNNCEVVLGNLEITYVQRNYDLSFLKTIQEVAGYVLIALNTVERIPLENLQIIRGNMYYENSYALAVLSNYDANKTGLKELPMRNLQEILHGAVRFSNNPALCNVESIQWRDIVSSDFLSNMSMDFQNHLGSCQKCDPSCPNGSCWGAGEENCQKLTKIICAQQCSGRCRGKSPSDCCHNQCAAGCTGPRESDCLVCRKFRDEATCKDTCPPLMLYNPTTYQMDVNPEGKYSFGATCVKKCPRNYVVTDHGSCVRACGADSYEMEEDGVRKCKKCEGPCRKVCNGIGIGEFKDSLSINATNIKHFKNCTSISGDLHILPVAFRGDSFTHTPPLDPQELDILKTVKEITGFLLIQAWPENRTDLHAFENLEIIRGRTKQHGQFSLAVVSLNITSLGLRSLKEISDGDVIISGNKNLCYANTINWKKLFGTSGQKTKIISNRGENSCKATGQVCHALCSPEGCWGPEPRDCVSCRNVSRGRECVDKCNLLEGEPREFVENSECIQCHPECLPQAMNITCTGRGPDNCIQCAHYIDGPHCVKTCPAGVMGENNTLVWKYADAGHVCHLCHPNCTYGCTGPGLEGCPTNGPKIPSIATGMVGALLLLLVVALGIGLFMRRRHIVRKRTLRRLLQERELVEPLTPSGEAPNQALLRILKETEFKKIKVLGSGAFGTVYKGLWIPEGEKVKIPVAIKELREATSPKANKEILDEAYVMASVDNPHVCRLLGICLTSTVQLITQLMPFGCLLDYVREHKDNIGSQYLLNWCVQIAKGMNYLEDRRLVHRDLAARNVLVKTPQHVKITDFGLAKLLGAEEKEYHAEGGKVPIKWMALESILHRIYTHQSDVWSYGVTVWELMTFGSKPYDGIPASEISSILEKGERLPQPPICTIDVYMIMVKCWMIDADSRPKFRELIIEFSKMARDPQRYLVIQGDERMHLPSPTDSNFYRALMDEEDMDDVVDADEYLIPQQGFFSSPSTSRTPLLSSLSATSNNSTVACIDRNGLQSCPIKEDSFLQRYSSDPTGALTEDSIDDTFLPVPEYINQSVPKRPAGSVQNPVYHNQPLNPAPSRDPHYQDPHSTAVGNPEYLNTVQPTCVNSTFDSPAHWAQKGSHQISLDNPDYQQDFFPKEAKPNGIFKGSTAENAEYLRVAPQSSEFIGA

Row | SMILES | Ki [1] [nM] | Ki [2] [nM] | Ki [3] [nM] | solubility kinetic at 24 h, 100 µM [4] [µM] | Papp A→B [5] [×10⁻⁶ cm/s] | Ki [6] [nM] | Ki [7] [nM] | IC50 [8] [nM] | CLhep predicted [9] [mL/min/kg] | IC50 [10] [nM] | IC50 [11] [nM] | IC50 [12] [nM] | CLhep predicted [13] [mL/min/kg]
1 | CC(C)n1cc(C(N)=O)c2cnc(Nc3ccnc(-c4cnn(S(=O)(=O)C5CC5)c4)n3)cc21 | 0.35 | 1.2 | 7.8 | < 1 | 4.5 | 4.1 | 1.1 | – | – | – | – | – | –
2 | CC(C)n1nc(N2CCOCC2)c2cnc(Nc3ccnc(-c4cnn(S(=O)(=O)C5CC5)c4)n3)cc21 | – | – | 10 | 1 (≈ 0.51 µg/mL) | 12 | – | 2.1 | 76 | 9.3 | 74 | 850 | 19 | 6.7
3 | Cc1nc2cnc(Nc3ccnc(-c4cnn(S(=O)(=O)C5CC5)c4)n3)cc2n1C(C)C | 1.8 | 12 | 55 | – | 21 | 43 | – | – | 7.7 | – | – | – | 4
4 | Cc1nc2cnc(Nc3ccnc(N4CC[C@H](O)[C@H](F)C4)n3)cc2n1C(C)C (racemic) | 43 | 1300 | – | – | 19 | 1100 | – | – | 5.2 | – | – | – | 9
5 | CC(C)n1nc(N2CCC(O)CC2)c2cnc(Nc3ccnc(-c4cnn(S(=O)(=O)C5CC5)c4)n3)cc21 | – | – | – | 1 (≈ 0.524 µg/mL) | 12 | – | – | – | 7 | – | – | – | 7.7
6 | CC[C@@H](C)n1nc(N2CC(C(C)(C)O)C2)c2cnc(Nc3ccnc(-c4cnn(S(=O)(=O)C5CC5)c4)n3)cc21 | – | – | – | 2 (≈ 1.1 µg/mL) | 19 | – | – | 57 | 9.9 | 40 | 580 | 15 | 7.8
7 | CO[C@H]1CCN(c2nccc(Nc3cc4c(cn3)nc(C)n4C(C)C)n2)C[C@H]1F | 41 | 1800 | 896 | – | – | 608 | 3.6 | – | – | – | – | – | –
8 | CC(C)n1nc(N2CC(CO)C2)c2cnc(Nc3ccnc(-c4cnn(S(=O)(=O)C5CC5)c4)n3)cc21 | – | – | 2 | 3 (≈ 1.53 µg/mL) | 8.1 | – | < 0.6 | 28 | 10 | 19 | 96 | 8.1 | 13
9 | Cc1nc2cnc(Nc3ccnc(-c4cnn(CC5CC5)c4)n3)cc2n1C(C)C | – | – | 1200 | – | – | – | 34 | – | – | – | – | – | –
